Most compounds without a hit are left out; they make up all but 2.8% or so of the library.
SR-BI uptake up – activators of SR-BI mediated HDL lipid uptake | CHO ldlA[mSR-BI] cells, DiI-HDL uptake fluorescence, 3 h; 100 = double the neutral-control signal | activation, % at 12.5 µM | actives 0.096% (n = 320,000) | AID 504775;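 active means mean replicate activation of at least 60% and every replicate at or above 60%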
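Test system: SR-BI-overexpressing, LDLR-lacking CHO cells. Measured by: DiI fluorescence, bottom read. Medium: Ham's F12 with 0.5% BSA, HEPES 25 mM, pH 7.4. Timing: 3 h uptake period with compound, 37 °C.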
CAL PDZ FP-1 – CAL PDZ (human) peptide binding inhibition. purified CAL PDZ, TMR-peptide fluorescence polarization, 1 h. inhibition, % at 24.9 µM. actives 0.92% (n = 300,000). AID 602252;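 active means mean inhibition of at least 30% with at least half of replicates also reaching 30%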
CAL PDZ FP-2 – blocks peptide binding to human CAL PDZ domain; actives 0.02% (n = 330,000); purified CAL PDZ, TMR-peptide fluorescence polarization, 1 h; Q9HD26; inhibition, % at 20 µM;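 active means highest replicate inhibition of at least 40%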
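System: purified tagged CAL PDZ domain construct (CerCALP). Schedule: 1 h incubation at room temperature before polarization reading. Medium: 25 mM sodium phosphate pH 7.4, 150 mM NaCl, TCEP, IgG, Thesit. Read-out: percent inhibition from loss of millipolarization. Measured by: FP readout, S and P plane fluorescence. Probe or stimulus: fluorescent TMR peptide probe.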
SR-BI HDL uptake – mouse SR-BI HDL lipid transfer inhibition | AID 488896 | actives 0.96% (n = 320,000) | inhibition, % at 12.5 µM | Q61009 | ldlA[mSR-BI] CHO cells, DiI-HDL uptake fluorescence, 3 h;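 active means mean replicate inhibition of at least 70% and a set share of replicates each scoring 70 or more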
Target sequence (Q61009 whole entry, looked up): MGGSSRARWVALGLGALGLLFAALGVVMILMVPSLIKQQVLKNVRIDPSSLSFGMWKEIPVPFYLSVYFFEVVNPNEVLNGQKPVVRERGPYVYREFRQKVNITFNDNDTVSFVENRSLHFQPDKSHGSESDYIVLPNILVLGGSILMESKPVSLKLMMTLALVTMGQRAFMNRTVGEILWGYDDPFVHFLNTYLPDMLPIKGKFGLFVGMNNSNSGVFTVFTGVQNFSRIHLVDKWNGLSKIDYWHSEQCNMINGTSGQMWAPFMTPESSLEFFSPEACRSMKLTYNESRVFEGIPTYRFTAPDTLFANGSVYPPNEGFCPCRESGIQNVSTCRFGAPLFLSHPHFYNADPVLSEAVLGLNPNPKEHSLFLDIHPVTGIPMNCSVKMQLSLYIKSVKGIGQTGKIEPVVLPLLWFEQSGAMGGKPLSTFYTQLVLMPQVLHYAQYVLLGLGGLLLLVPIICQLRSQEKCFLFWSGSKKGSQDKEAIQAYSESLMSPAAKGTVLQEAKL
dFosB activator – activators of mouse delta FosB homodimer. AID 493131. purified delta FosB, TAMRA-CDK5 oligo fluorescence polarization; percent of positive-control signal above neutral wells. actives 0.99% (n = 340,000). activation, % at 25 µM. P13346;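 active means mean activation above about 17%, with every replicate also reaching it, limit read from the data, passing the limit was not always enough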
Of the large screens only hits and unclear results are named; the others gave an inactive call.

O=C(COC(=O)/C=C/c1cccc(F)c1)NC(=O)NC1CCCC1	none
CCN(CC)S(=O)(=O)c1ccc(N/N=C/c2cc(OC)c(OC)cc2OC)nc1	none
OC/C(Br)=C(\Br)CO	none
O=C(CSc1nc2ccccc2c(=O)n1-c1ccccc1)NCc1ccco1	none (no result: CAL PDZ FP-2)
COc1cc(/C=C2\CCCc3c2nc2ccccc2c3C(=O)O)cc(OC)c1O	SR-BI uptake up 230.5
Cc1ccc2c(c1)N(C)/C(=C/c1cccc[n+]1C)S2	dFosB activator 18
Cc1ccc(Nc2nc(NCCCN3CCOCC3)nc(N)c2[N+](=O)[O-])cc1C	none
Clc1ccc(CN2CCSCC2)cc1Cl	none
Cc1cc(C)cc(NC(=O)/C(C#N)=C/c2cn(CC(=O)NCc3ccco3)c3ccccc23)c1	dFosB activator 33.2
CN1CCN(c2nc3c(c(=O)[nH]c(=O)n3C)n2Cc2cccc(Br)c2)CC1	none (no result: SR-BI uptake up, SR-BI HDL uptake)
O=C(CCCn1c(=O)[nH]c2cc(Cl)ccc2c1=O)NC1CCCCCCC1	CAL PDZ FP-1 53
CC(C)CN(C(=O)COC(=O)c1c2c(nc3ccccc13)CCC2)c1c(N)n(Cc2ccccc2)c(=O)[nH]c1=O	SR-BI HDL uptake 71.9
Nc1nc(Nc2cccc(Cl)c2)nc(NCc2ccco2)c1[N+](=O)[O-]	dFosB activator 58.4
COC(=O)c1ccc2c(c1)C(C)(C)C(/C=C/c1ccc(OC)c(OC)c1OC)=[N+]2C	SR-BI HDL uptake 105.2, dFosB activator 18.5
CC(=O)c1cccc(CN2CCN(CC=C(C)C)C(CCO)C2)c1 (centres undefined)	CAL PDZ FP-1 51 (no result: CAL PDZ FP-2)
Cc1ccc2c(CC(=O)NNC(=O)c3ccccc3O)coc2c1	SR-BI HDL uptake 106.1
O=C(CSc1nnc(CNC(=O)c2ccccc2F)o1)NCc1ccco1	CAL PDZ FP-1 61.7
Cc1cccc(N=C2NC(=O)S/C2=C\c2ccco2)c1	none
O=C(COc1ccc2c(c1)oc(=O)c1ccccc12)NC(Cc1ccc(Cl)cc1)C(=O)O (centres undefined)	none
COc1ccc(-c2nc(CS(=O)CC(=O)NC(C)CCc3ccccc3)c(C)o2)cc1OC (centres undefined)	CAL PDZ FP-1 45.0
CCC(=O)N1c2ccc(S(=O)(=O)NCCc3ccccc3)cc2CC1C (centres undefined)	none
COc1cc(C)nc(NC(=O)NC(=O)c2ccc(C(F)(F)F)cc2)n1	none
CNC(=O)/C(C#N)=C/c1cn(CC(=O)NCc2ccco2)c2ccccc12	none
Cc1nc(NC(=O)c2ccco2)sc1-c1csc(Nc2ccc(Cl)cc2)n1	SR-BI HDL uptake 84
O=C(NCc1nnc(SCC(=O)N2CCCCCC2)o1)c1ccccc1F	none
CCCCCCC(=O)Nc1nc(C)c(-c2csc(Nc3cc(OC)ccc3OC)n2)s1	SR-BI HDL uptake 106
N#Cc1sc2nc(-c3cccs3)cc(-c3ccc(Cl)cc3)c2c1N	none
O=[N+]([O-])c1cc(Br)c(Nc2ccccc2)c([N+](=O)[O-])c1	none
C=C(C)CCOC(=O)C(CC(=O)O)NCc1ccco1 (centres undefined)	CAL PDZ FP-1 49.5 (no result: SR-BI uptake up, SR-BI HDL uptake)
NC(=O)c1c(NC(=O)Cn2nc(C(=O)O)c3ccccc3c2=O)sc2c1CCCC2	dFosB activator 90.6 (no result: SR-BI uptake up, SR-BI HDL uptake)
O=C(Nc1ccc(Cl)c(S(=O)(=O)N2CCCC2)c1)c1nn(CCO)c(=O)c2ccccc12	CAL PDZ FP-1 39
COc1cc(/C=N\NC(=O)c2ccc(-c3ccccc3)cc2)cc(Br)c1O	none
O=C(COC(=O)c1cc([N+](=O)[O-])ccc1N1CCOCC1)c1ccc(Br)cc1	SR-BI HDL uptake 78.8
O=[N+]([O-])c1cc([N+](=O)[O-])c2c(=Nc3ccccc3)n(-c3ccccc3)n(O)c2c1	SR-BI HDL uptake 74.9 (no result: CAL PDZ FP-1)
Cc1cc(C)cc(NC(=S)N=Nc2c(O)n(C)c3ccc(S(=O)(=O)N4CCOCC4)cc23)c1	SR-BI HDL uptake 86.6
Cc1n[nH]c(C)c1S(=O)(=O)N1CCN(S(=O)(=O)c2ccccc2C#N)CC1	none
O=C(N/N=C/c1c[nH]c2ccccc12)c1ccn[nH]1	none
Cc1ccc(NC(=O)CCn2c(=O)c3cccn3c3ccccc32)c(C)c1	dFosB activator inconclusive
Cc1ccc(NC(=O)Cc2sc(C)nc2-c2ccc(C)cc2)cc1	none
Cc1cccn2c(=O)nc(SCC(=O)NCc3ccccc3)nc12	none (no result: CAL PDZ FP-1)
CCCCNC(=O)c1cc2c(=O)n(CC)c3ccccc3c2s1	SR-BI HDL uptake 73
CC1Sc2ccc(S(=O)(=O)CCC(=O)NC(C)c3ccccc3)cc2NC1=O (centres undefined)	none
O=C(N/N=C/c1c[nH]c2ccccc12)c1cc(-c2cccc3ccccc23)n[nH]1	none
Cc1cccc(-n2cnc3c(sc4nc(N5CCOCC5)c5c(c43)CCCC5)c2=O)c1	CAL PDZ FP-1 60
COc1ccc(S(=O)(=O)n2cccc2)cc1OC	none
CCOc1ccccc1NC(=O)c1nnn(CC(=O)Nc2cc(C)cc(C)c2)c1N	dFosB activator 26
O=C(COC(=O)CNC(=O)c1ccc(Cl)cc1Cl)NCc1ccco1	SR-BI uptake up 89
COc1cccc(OC)c1OC(=O)c1ccccc1	none
O=C(CSc1cn(CCNC(=O)c2cccs2)c2ccccc12)NC1CCCCC1	none
CC(OC(=O)c1ccc(Cl)c([N+](=O)[O-])c1)C(=O)N1CCN(Cc2ccccc2)CC1 (centres undefined)	CAL PDZ FP-1 147
CCCCn1c(N)c(N(CC(C)C)C(=O)c2cc(S(=O)(=O)N3CCOCC3)ccc2Cl)c(=O)[nH]c1=O	none (no result: CAL PDZ FP-1)
CC(=O)c1cccc(CN2CCN(CCc3ccccc3)C(CCO)C2)c1 (centres undefined)	CAL PDZ FP-1 63
O=C(CSc1nnc(CNC(=O)c2ccco2)o1)Nc1ccc(F)cc1	CAL PDZ FP-1 57.2
Cc1cccc(C(=O)OC(C)C(=O)N2CCc3ccccc3C2)c1C (centres undefined)	CAL PDZ FP-1 52.0
Cc1cc(Br)ccc1-n1[nH]c(C)c(C=Nc2cccc3nsnc23)c1=O	SR-BI HDL uptake 77.1
O=C1C=C(c2ccc(F)c(Cl)c2)C[C@@H](c2ccc(F)cc2)C1	none
O=C(COc1ccc(Cl)cc1)Nc1nnc(-c2ccco2)o1	CAL PDZ FP-1 46
COc1ccc(CCNC(=O)CCCn2c(SCC#N)nc3ccccc3c2=O)cc1OC	none
O=C(NNC1=C(C(=O)C(F)(F)F)CCC1)c1ccc(Cl)cc1	SR-BI HDL uptake 93.2
Cc1csc(NC(=O)CSC2=NS(=O)(=O)c3cc(F)ccc3N2)n1	none
CC1=NC(C)(C)Cc2cc(C)c(C)cc21	CAL PDZ FP-1 54
N#C/C(=C(/O)Cc1ccccc1)P(=O)(c1ccccc1)c1ccccc1	none
O=C(NNC(=O)c1cccs1)c1cccc(F)c1	none
Nc1c(N(Cc2ccccc2)C(=O)COc2ccc([N+](=O)[O-])cc2)c(=O)[nH]c(=O)n1Cc1ccccc1	none

Source: PubChem BioAssay
